Measurements taken from ChEMBL document CHEMBL4837214, “Design, synthesis, and biological evaluation of novel tetrahydroprotoberberine derivatives to reduce SREBPs expression for the treatment of hyperlipidemia” (Eur J Med Chem, 2021).
Activity calls are given as the source filed them. No cut-off for these calls is given here.

Legend:
[1] = test system: HepG2; assay: Down regulation of SCD gene expression in human HepG2 cells by qRT-PCR analysis; type: functional, cell-based
[2] = test system: Mus musculus; assay: […] activity in high fat diet-induced C57BL/6J mouse assessed as reduction in Scd mRNA level in liver at 170 to 340 mg/kg, po administered daily for 6 weeks by qRT-PCR analysis; type: functional, organism-based; settings: dose 170-340 mg/kg
Outline: (§1)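 Male C57BL/6J mice, six weeks old, fed a 45%-fat diet (HFD) for 15 weeks; chow-fed mice served as controls. Obese mice were randomized to vehicle (0.1% w/v CMC-Na) or 170 or 340 mg/kg, gavaged daily for 6 weeks while diet continued. Body weight, food intake, organ weights, serum lipids, tissue histology (H&E, Oil red O), liver SREBP blots and liver qPCR followed.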

[3] = test system: HepG2; assay: Down regulation of ACC gene expression in human HepG2 cells by qRT-PCR analysis; type: functional, cell-based
[4] = test system: Mus musculus; assay: […] activity in high fat diet-induced C57BL/6J mouse assessed as reduction in ACC mRNA level in liver at 170 to 340 mg/kg, po administered daily for 6 weeks by qRT-PCR analysis; type: functional, organism-based; settings: dose 170-340 mg/kg; outline: as §1
[5] = test system: Mus musculus; assay: Hypoglycemic activity in high fat diet-induced C57BL/6J mouse assessed as improvement in insulin tolerance at 170 to 340 mg/kg, po administered daily for 6 weeks and measured up to 120 mins by ITT method; type: functional, organism-based; settings: dose 170-340 mg/kg; outline: as §1
[6] = molecular target: T1, Sterol regulatory element-binding protein 1 (Homo sapiens) (UniProt P36956); assay: Induction of SREBP degradation expressed in human HEK293T cells assessed as increase in SREBP ubiquitination at 10 uM after 24 hrs by Western blot analysis; type: cell-based
T1 sequence (whole entry): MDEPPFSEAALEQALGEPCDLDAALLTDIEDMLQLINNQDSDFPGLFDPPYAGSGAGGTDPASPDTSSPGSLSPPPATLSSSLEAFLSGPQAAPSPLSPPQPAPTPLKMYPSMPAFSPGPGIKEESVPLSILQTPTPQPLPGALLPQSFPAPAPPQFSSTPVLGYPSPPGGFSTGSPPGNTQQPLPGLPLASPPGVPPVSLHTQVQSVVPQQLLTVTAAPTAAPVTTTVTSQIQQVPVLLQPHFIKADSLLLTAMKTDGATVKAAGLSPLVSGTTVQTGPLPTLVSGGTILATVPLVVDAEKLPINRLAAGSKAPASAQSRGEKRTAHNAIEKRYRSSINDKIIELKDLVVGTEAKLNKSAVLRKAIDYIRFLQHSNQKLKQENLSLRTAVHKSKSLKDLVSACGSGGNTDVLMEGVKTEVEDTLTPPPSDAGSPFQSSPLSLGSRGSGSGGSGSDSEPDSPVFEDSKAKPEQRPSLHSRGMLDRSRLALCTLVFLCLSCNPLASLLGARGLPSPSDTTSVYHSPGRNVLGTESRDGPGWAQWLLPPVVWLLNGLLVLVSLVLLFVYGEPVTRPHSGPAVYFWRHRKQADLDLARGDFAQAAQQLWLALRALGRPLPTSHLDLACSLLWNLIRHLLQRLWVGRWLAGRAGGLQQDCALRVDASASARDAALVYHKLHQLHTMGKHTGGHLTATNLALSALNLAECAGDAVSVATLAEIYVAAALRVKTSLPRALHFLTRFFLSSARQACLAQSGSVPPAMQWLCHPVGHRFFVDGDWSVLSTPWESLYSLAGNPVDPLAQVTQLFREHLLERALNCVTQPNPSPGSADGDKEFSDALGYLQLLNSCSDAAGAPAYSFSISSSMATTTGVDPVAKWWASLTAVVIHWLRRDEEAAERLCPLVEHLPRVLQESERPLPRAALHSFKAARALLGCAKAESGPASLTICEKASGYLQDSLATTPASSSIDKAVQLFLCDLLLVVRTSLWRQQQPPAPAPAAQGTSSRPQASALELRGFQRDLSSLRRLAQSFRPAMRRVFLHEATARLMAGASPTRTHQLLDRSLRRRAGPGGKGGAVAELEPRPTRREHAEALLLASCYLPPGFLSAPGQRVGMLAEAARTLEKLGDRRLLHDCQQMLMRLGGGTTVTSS
Outline: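 293T cells seeded at 3×10⁶ per dish and transfected next day with flag-SREBP1 or flag-SREBP2 plus HA-ubiquitin. On day 2 medium replaced with DMSO or compound. On day 3 cells lysed in IP buffer and cleared at 12,000 rpm, 4 °C. Supernatant immunoprecipitated overnight at 4 °C with flag antibody or IgG. Ubiquitylated SREBPs detected by Western blot.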

[7] = Oral bioavailability in Sprague-Dawley rat at 10 mg/kg measured upto 24 hrs by LC-MS/MS analysis; type: ADME, organism-based; settings: in vivo
Outline: (§2)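 Six SD rats split into two groups of three, dosed 1 mg/kg IV or 10 mg/kg orally. IV blood drawn at 2, 5, 15, 30 min and 1, 2, 4, 6, 8, 12 h. Oral blood drawn at 5, 15, 30 min and 1, 2, 4, 6, 8, 12, 24 h. Serum drug measured by LC/MS/MS. Parameters are the average of three runs.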

[8] = test system: HepG2; assay: Down regulation of intracellular TG level in human HepG2 cells at 10 uM measured after 24 hrs; type: functional, cell-based
Outline: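 HepG2 cells grown in six-well plates and exposed 24 h to compound at […]. Cells collected in PBS and sonicated (5 s on, 10 s off, 60 s total). Total cholesterol or triglyceride measured with a colorimetric determination kit.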

[9] = Tmax in Sprague-Dawley rat at 1 mg/kg, iv measured upto 12 hrs by LC-MS/MS analysis; type: ADME, organism-based; settings: in vivo; outline: as §2
[10] = Clearance in Sprague-Dawley rat at 10 mg/kg, po measured upto 24 hrs by LC-MS/MS analysis; type: ADME, organism-based; settings: in vivo; outline: as §2
[11] = Half life in Sprague-Dawley rat at 1 mg/kg, iv measured upto 12 hrs by LC-MS/MS analysis; type: ADME, organism-based; settings: in vivo; outline: as §2
[12] = test system: HepG2; assay: Effect on PCSK9 protein expression in human HepG2 cells at 10 uM incubated for 24 hrs by Western blotting analysis; type: functional, cell-based
Outline: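 HepG2 cells treated 24 h at the indicated doses and lysed in RIPA buffer with protease inhibitors; protein quantified by BCA. Lysates run on 10% SDS-PAGE and blotted to nitrocellulose. After 5% milk block, primary antibody applied overnight at 4 °C and secondary 1 h at room temperature. β-actin served as loading reference.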

[13] = test system: HepG2; assay: Down regulation of LDLR gene expression in human HepG2 cells by qRT-PCR analysis; type: functional, cell-based
[14] = molecular target: T1, Sterol regulatory element-binding protein 1 (Homo sapiens); assay: Induction of SREBP degradation in human HepG2 cells at 10 uM preincubated with cycloheximide for 1 hr followed by compound additon by Western blot analysis; type: cell-based
Outline: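 HepG2 cells pretreated 1 h with cycloheximide at […]. Medium then switched to cycloheximide plus vehicle or compound at […] for varying times. SREBP decay rate followed by Western blot of lysates.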

[15] = test system: Mus musculus; assay: […] activity in high fat diet-induced C57BL/6J mouse assessed as reduction in Fasn mRNA level in liver at 170 to 340 mg/kg, po administered daily for 6 weeks by qRT-PCR analysis; type: functional, organism-based; settings: dose 170-340 mg/kg; outline: as §1
[16] = test system: HepG2; assay: Down regulation of FASN gene expression in human HepG2 cells by qRT-PCR analysis; type: functional, cell-based
[17] = Tmax in Sprague-Dawley rat at 10 mg/kg, po measured upto 24 hrs by LC-MS/MS analysis; type: ADME, organism-based; settings: in vivo; outline: as §2

## COc1ccc2c(c1OCC1CCCCC1)CN1CCc3cc4c(cc3C1C2)OCO4 (configuration not stated)
[1]
  Activity: Active
[2]
  Activity: Active
[3]
  Activity: Active
[4]
  Activity: Active
[5]
  Activity: Active
[6]
  Activity: Active
[7]
  bioavailability: 65.1%
[8]
  Activity: Active
[9]
  Tmax: 1.98 min
[10]
  CL: 0.511 L/h/kg
[11]
  half-life: 4.95 h
[12]
  Activity: inactive
[13]
  Activity: Active
[14]
  Activity: Active
[15]
  Activity: Active
[16]
  Activity: Active
[17]
  Tmax: 6.67 h
